Test results taken from ChEMBL document CHEMBL3414548, “Luotonin-A based quinazolinones cause apoptosis and senescence via HDAC inhibition and activation of tumor suppressor proteins in HeLa cells” (Eur J Med Chem, 2015).
Blank lines part the entries; values can stand above or below the compound they belong to. Active and inactive are the calls of the source. The calls are words filed in the database; no cut-off is given here.

Tests used:
[1] = tested on: HeLa; test: Cell cycle arrest in human HeLa cells assessed as accumulation at S phase at 4 uM after 48 hrs by propidium iodide staining-based flow cytometric analysis (reference value: 7%); type: functional
[2] = tested on: HeLa; test: Downregulation of HDAC-2 mRNA expression in human HeLa cells at 4 uM after 48 hrs by RT-PCR analysis; type: functional, cell-based
Procedure, shortened: (§1)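 HeLa cells were treated at 4 μM for 48 h before RNA isolation. cDNA was amplified by RT-PCR with gene-specific primers, using GAPDH as loading control. Products were run on 1% agarose gel with ethidium bromide, and band intensity was quantified by densitometry.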

[3] = Cytotoxicity against HEK cells after 72 hrs by MTT assay; type: cell-based; settings: Homo sapiens, HEK293, 72 h
Procedure, shortened: (§2)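 Cells were seeded at 1×10⁴ per well and preincubated 18 h at 37 °C, 5% CO₂. They were then exposed to 1–256 μM for 72 h with DMSO ≤0.25%. MTT was added for 2 h and formazan was solubilized in extraction buffer before reading OD at 570 nm. IC50 is mean ± SD of three independent experiments. HEK is the normal-cell line; cancer lines were grown in DMEM with 10% serum.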

[4] = tested on: HeLa; test: Cell cycle arrest in human HeLa cells assessed as accumulation at G1 phase at 8 uM after 48 hrs by propidium iodide staining-based flow cytometric analysis (reference value: 68%); type: functional
[5] = tested on: HeLa; test: Cell cycle arrest in human HeLa cells assessed as accumulation at G0/G1 phase at 4 uM after 48 hrs by propidium iodide staining-based flow cytometric analysis (reference value: 62%); type: functional
[6] = tested on: K562; test: Cytotoxicity against human K562 cells after 72 hrs by MTT assay; type: functional, cell-based; settings: K562, 72 h; procedure, shortened: as §2
[7] = tested on: HEK293; test: Selectivity index, ratio of IC50 for HEK cells to IC50 for human K562 cells; type: functional
Procedure, shortened: (§3)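 Selectivity index is IC50 in normal HEK cells divided by IC50 in the cancer cell line.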

[8] = tested on: HeLa; test: Upregulation of p21 mRNA expression in human HeLa cells at 4 uM after 48 hrs by RT-PCR analysis; type: functional, cell-based; procedure, shortened: as §1
[9] = tested on: HeLa; test: Induction of human p16 promoter activity transfected in human HeLa cells at 4 uM after 48 hrs by luciferase-based luminescence assay; type: cell-based
Procedure, shortened: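 A 1.4 kb human p16 promoter in pGL3-basic luciferase vector was co-transfected into HeLa with a β-gal plasmid. Cells were then treated at 4 μM for 48 h. Lysate luciferase luminescence was normalized to β-galactosidase as internal control.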

[10] = tested on: MCF7; test: Cytotoxicity against human MCF7 cells after 72 hrs by MTT assay; type: functional, cell-based; settings: MCF7, 72 h; procedure, shortened: as §2
[11] = tested on: HeLa; test: Downregulation of HDAC-5 mRNA expression in human HeLa cells at 4 uM after 48 hrs by RT-PCR analysis; type: functional, cell-based; procedure, shortened: as §1
[12] = tested on: HeLa; test: Change in HDAC-6 mRNA expression in human HeLa cells at 4 uM after 48 hrs by RT-PCR analysis; type: functional, cell-based; procedure, shortened: as §1
[13] = tested on: HeLa; test: Induction of senescence in human HeLa cells at 4 uM after 72 hrs by X-gal staining-based beta-galactosidase assay; type: functional, cell-based
Procedure, shortened: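 HeLa cells in chamber slides were treated at 4 μM for 72 h. They were fixed in 3% paraformaldehyde and then in methanol at 4 °C. Staining used X-gal in sodium phosphate buffer with ferro/ferricyanide, 1 mM MgCl₂ and citric acid for 24 h. Senescent cells were scored by microscopy as enlarged, flattened and blue.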

[14] = tested on: HeLa; test: Cytotoxicity against human HeLa cells after 72 hrs by MTT assay; type: functional, cell-based; procedure, shortened: as §2
[15] = tested on: HeLa; test: Cell cycle arrest in human HeLa cells assessed as accumulation at S phase at 8 uM after 48 hrs by propidium iodide staining-based flow cytometric analysis (reference value: 10%); type: functional
[16] = tested on: HeLa; test: Upregulation of p53 mRNA expression in human HeLa cells at 4 uM after 48 hrs by RT-PCR analysis; type: functional, cell-based; procedure, shortened: as §1
[17] = tested on: HeLa; test: Cell cycle arrest in human HeLa cells assessed as accumulation at G2/M phase at 4 uM after 48 hrs by propidium iodide staining-based flow cytometric analysis (reference value: 19%)
[18] = tested on: HeLa; test: Cell cycle arrest in human HeLa cells assessed as accumulation at G0 phase at 8 uM after 48 hrs by propidium iodide staining-based flow cytometric analysis (reference value: 3%); type: functional
[19] = tested on: HeLa; test: Downregulation of EZH2 mRNA expression in human HeLa cells at 4 uM after 48 hrs by RT-PCR analysis; type: functional, cell-based; procedure, shortened: as §1
[20] = tested on: HeLa; test: Downregulation of HDAC-1 mRNA expression in human HeLa cells at 4 uM after 48 hrs by RT-PCR analysis; type: functional, cell-based; procedure, shortened: as §1
[21] = tested on: HEK293; test: Selectivity index, ratio of IC50 for HEK cells to IC50 for human MCF7 cells; type: functional; procedure, shortened: as §3
[22] = tested on: HeLa; test: Selectivity index, ratio of IC50 for HEK cells to IC50 for human HeLa cells; type: functional; procedure, shortened: as §3
[23] = biological target: Histone deacetylase (HDAC1 and HDAC2) (Homo sapiens, UniProt Q13547+Q92769); test: Inhibition of HDAC1/2 in human HeLa cells using color de lys as substrate after 30 mins by colorimetric analysis; type: cell-based
Procedure, shortened: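 HeLa cells were treated at 4 μM, with TSA as reference. Samples were then incubated 30 min with Color de Lys substrate and HDAC-1/2. Developer yields a yellow product, and absorbance was read at 405 nm.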

[24] = tested on: HeLa; test: Cell cycle arrest in human HeLa cells assessed as accumulation at G2/M phase at 4 uM after 48 hrs by propidium iodide staining-based flow cytometric analysis (reference value: 31%); type: functional
[25] = tested on: HeLa; test: Change in HDAC-7 mRNA expression in human HeLa cells at 4 uM after 48 hrs by RT-PCR analysis; type: functional, cell-based; procedure, shortened: as §1

IC50 [23]: 6.4 µM
Compound: O=c1c2ccccc2nc2n1Cc1cc3ccccc3nc1-2 [LUOTONIN A]
Activity [1]: 5%
Activity [2]: Active
IC50 [3]: 58 µM
Activity [4]: 72%
Activity [5]: 75%
IC50 [6]: 28.8 µM
Ratio IC50 [7]: 2.01
Activity [8]: Active
Activity [9]: Active
IC50 [10]: 9.28 µM
Activity [11]: Active
Activity [12]: inactive
Activity [13]: Active
IC50 [14]: 5.94 µM
Activity [15]: 5%
Activity [16]: Active
Activity [17]: 17%
Activity [18]: 5%
Activity [19]: Active
Activity [20]: Active
Ratio IC50 [21]: 6.25
Ratio IC50 [22]: 9.76
Activity [24]: 20%
Activity [25]: inactive

IC50 [23]: 2.96 µM
Compound: Cc1nc2ccccc2c(=O)n1-c1ccccc1Cn1cc(-c2ccccc2)nn1
Activity [1]: 6%
Activity [2]: Active
IC50 [3]: 256 µM
Activity [4]: 72%
Activity [5]: 76%
IC50 [6]: 20.2 µM
Ratio IC50 [7]: 12.69
Activity [8]: Active
Activity [9]: Active
IC50 [10]: 8 µM
Activity [11]: Active
Activity [12]: inactive
Activity [13]: Active
IC50 [14]: 5.94 µM
Activity [15]: 6%
Activity [16]: Active
Activity [17]: 15%
Activity [18]: 7%
Activity [19]: Active
Activity [20]: Active
Ratio IC50 [21]: 32
Ratio IC50 [22]: 43.09
Activity [24]: 18%
Activity [25]: inactive
